Experiment: Toxicity liver stage against HepG2, at 10uM
Type: cell-based
Set-up: test concentration 10 uM, cell line HepG2-A16-CD81EGFP
Conditions: human, HepG2-A16-CD81EGFP cells; read-out: INHIBITION
In short: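 Uninfected HepG2-A16-CD81EGFP cells, 3 × 10^3 per well, 1536-well, plated on prespotted compound at 10 μM final, parasite-free screening media added to match infected plates; puromycin 10 μM positive, DMSO 0.5% negative; run in parallel with 48 h PbLuc assay at 37 °C, 5% CO2; viability by CellTiter-Glo luminescence, normalized to controls.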

COCCN1CCc2ccccc2NCCC1=O
cytotoxicity at 10 µM: -2.51%

Cc1cc(C)n(CCN2CCN(C(=O)c3cc4ccccc4o3)CC2)n1
cytotoxicity at 10 µM: -3.97%

Cc1oncc1C(=O)N1CC[C@H]2[C@H](CO[C@@H]2CNS(C)(=O)=O)C1
cytotoxicity at 10 µM: 0.0508%

CC(C)Cc1nc(OCC(N)=O)c(C#N)c2c1CCC2
cytotoxicity at 10 µM: 75.7%

COC(=O)CC(c1cnn(C)c1)c1oc(C)cc(=O)c1O (stereo unspecified)
cytotoxicity at 10 µM: 21.9%

O=C(CSc1nc2c(cnn2CCO)c(=O)[nH]1)N1CCCCCC1
cytotoxicity at 10 µM: -15.4%

CNC(=O)CS(=O)(=O)C1CCN(S(=O)(=O)C2CC2)CC1
cytotoxicity at 10 µM: -16.7%

NC(=O)c1ccc2c(c1)nc1n2CCN(Cc2ccccc2)C1
cytotoxicity at 10 µM: -8.8%

CCOCC(=O)N1C[C@@H]2COC[C@H](c3nc(C)no3)[C@@H]2C1
cytotoxicity at 10 µM: -11.1%

CCn1nc(C)c2nc(C(C)C)nc(NC)c21
cytotoxicity at 10 µM: 7.19%

COCCNC(=O)c1cc(C(C)C)nc(N2CCCC2)n1
cytotoxicity at 10 µM: 5.03%

CC(C)C(=O)NCCCn1ncc2c(Cl)cccc21
cytotoxicity at 10 µM: -21.6%

CC(C)N1CCCC1c1csc(N)n1 (stereo unspecified)
cytotoxicity at 10 µM: 2.33%

Cc1ccc(CN2CCOC(c3cnccn3)C2)s1 (stereo unspecified)
cytotoxicity at 10 µM: -2.81%

CCc1ccccc1CNC(=O)CCc1cnn(C)c1
cytotoxicity at 10 µM: -3.09%

O=C1CC(C(=O)Nc2nnc(-c3ccoc3)[nH]2)c2ccccc2N1 (stereo unspecified)
cytotoxicity at 10 µM: 0.841%

Cc1noc(C2CCN(C(=O)c3cc(Cl)c(Cl)n3C)CC2)n1
cytotoxicity at 10 µM: 10.7%

CC(C)c1noc(CNc2ccccc2CC(=O)N(C)C)n1
cytotoxicity at 10 µM: -10.6%

CC(NC(=O)CCN1CCOC1=O)(c1ccccc1)c1ccccc1
cytotoxicity at 10 µM: -10%

CC(O)CN(C)c1cc(C(F)(F)F)nc(-c2cccnc2)n1 (stereo unspecified)
cytotoxicity at 10 µM: -6.68%

COc1ncnc(N)c1CNCCc1ccc(-n2cccn2)cc1
cytotoxicity at 10 µM: -13.3%

CC(C)C(C)N(C)C(=O)COc1ccccc1C#N (stereo unspecified)
cytotoxicity at 10 µM: -3.28%

CC(C)(C)c1nccc(N2CCCCC2CNS(C)(=O)=O)n1 (stereo unspecified)
cytotoxicity at 10 µM: -2.84%

COc1cc(CNC(=O)Nc2nnc(C3CC3)s2)ccc1O
cytotoxicity at 10 µM: 31.3%

Cn1cnnc1CNC(=O)Nc1ccc(OC2CCC2)c(F)c1
cytotoxicity at 10 µM: 1.03%

CCCN(C)C(=O)c1cc(S(=O)(=O)NCC)ccc1C
cytotoxicity at 10 µM: -0.403%

CS(=O)(=O)Nc1ccc(CNC(=O)CN2CCc3ccccc32)cc1
cytotoxicity at 10 µM: 7.1%

CC(CN1CCCC1=O)NC(=O)c1ccc(-c2ccco2)[nH]c1=O (stereo unspecified)
cytotoxicity at 10 µM: -5.04%

Cc1cnn(CCNCC(O)c2cccc(Br)c2)c1 (stereo unspecified)
cytotoxicity at 10 µM: 1.66%

Cc1cccc(N2CCN(C(=O)CN3CCC(C(N)=O)CC3)CC2)c1
cytotoxicity at 10 µM: 4.52%

Cc1nccn1-c1cc(CNC(=O)N2CCSCC2)ccn1
cytotoxicity at 10 µM: -0.613%

COCCn1cc(NC(=O)C(C)CCc2ccccc2F)ccc1=O (stereo unspecified)
cytotoxicity at 10 µM: -3.73%

c1coc(-c2nnc(CN(Cc3cccs3)CC3CCCO3)o2)c1 (stereo unspecified)
cytotoxicity at 10 µM: 5.79%

Cn1cc(C(=O)Nc2ccnc(Oc3ccccc3)c2)ccc1=O
cytotoxicity at 10 µM: -4.5%

CCC(NC(=O)c1ccc2[nH]ccc2c1)C(=O)N1CCOCC1 (stereo unspecified)
cytotoxicity at 10 µM: 5.84%

Cc1cc(CNC2(c3ccc(Cl)cc3)CC2)no1
cytotoxicity at 10 µM: 1.5%

CCCC(=O)N1CCCCC1C(=O)Nc1ccc(-c2nnc[nH]2)cc1 (stereo unspecified)
cytotoxicity at 10 µM: 7.65%

CCN(CC)c1ccc(C(=O)NCc2cccnc2-n2cncn2)cn1
cytotoxicity at 10 µM: 11.7%

COc1ccc(NC(=O)C2CCOC2)c(N2CCN(C(C)=O)CC2)n1 (stereo unspecified)
cytotoxicity at 10 µM: -12.2%

CC(O)CN1CCN(C(=O)c2cnn(-c3ccc(Cl)cc3)c2)CC1 (stereo unspecified)
cytotoxicity at 10 µM: -10.3%

Cn1cc(S(=O)(=O)N2CCCC2CC(=O)c2cccs2)cn1 (stereo unspecified)
cytotoxicity at 10 µM: -8.08%

COCCN(Cc1ccc(F)cc1Cl)C(=O)c1ccc(=O)[nH]n1
cytotoxicity at 10 µM: 0.469%

CC(C)c1noc(CN(Cc2ccccc2F)C2CC2)n1
cytotoxicity at 10 µM: -7.96%

CC(O)CN1CCN(C(=O)c2cc3ccccc3[nH]c2=O)CC1 (stereo unspecified)
cytotoxicity at 10 µM: 0.407%

Cc1cccc(CN2CC[C@@H]3O[C@@H](C(=O)N4CCN(C)CC4)C[C@@H]32)c1
cytotoxicity at 10 µM: 8.01%

O=C(c1ccnnc1)N1CCC2(CC1)CCN(C(=O)c1cccnc1)C2
cytotoxicity at 10 µM: -97.8%

CSCc1noc(CNC(=O)C2CCN(C(=O)C3CCC3)CC2)n1
cytotoxicity at 10 µM: 6.35%

COc1ccc(Cc2nc3c([nH]2)CC(C)(C)CNC3=O)c(OC)c1
cytotoxicity at 10 µM: -1.02%

O=C(c1cnn[nH]1)N(CCCO)Cc1cccnc1
cytotoxicity at 10 µM: -2.48%

Cc1ccccc1CC(=O)N1CCCn2cncc2C1
cytotoxicity at 10 µM: -1.1%

O=C(CN1CCOC1=O)N1CC[C@@H](c2ccc3ccccc3c2)[C@H](O)C1
cytotoxicity at 10 µM: 0.562%

COc1cccc(OCC2CCCN(C(=O)CCCn3cccn3)C2)c1 (stereo unspecified)
cytotoxicity at 10 µM: 8.12%

CC(C)c1cc(CN2CCN(c3cccnc3)CC2)n(C)n1
cytotoxicity at 10 µM: -0.0184%

CC(=O)c1cccc(C(=O)N2C[C@@H](CN3CCCCCC3)[C@@H](CO)C2)c1
cytotoxicity at 10 µM: 3.32%

CCN(CC)C(=O)[C@@H]1C[C@H](n2cc(-c3cccc(OC)c3)nn2)CN1
cytotoxicity at 10 µM: 12.4%

Cc1nc[nH]c1CN1CCOC(CCNC(=O)c2ccsc2)C1 (stereo unspecified)
cytotoxicity at 10 µM: -13.1%

C1CCC(c2nnc3sc(C4CCOC4)nn23)C1 (stereo unspecified)
cytotoxicity at 10 µM: -2.16%

Cc1[nH]c2ccc(CNc3cc(C(N)=O)ccn3)cc2c1C
cytotoxicity at 10 µM: -4.73%

O=C(O)C1c2nc[nH]c2CCN1Cc1ccc(-c2ccccc2)s1 (stereo unspecified)
cytotoxicity at 10 µM: -9.35%

COc1ccc(CCN(C)C(C(=O)O)c2ccc(F)c(C)c2)cc1OC (stereo unspecified)
cytotoxicity at 10 µM: 2.93%

Cc1[nH]c2c(C)ccc(C)c2c1CC(=O)NCc1csc(N(C)C)n1
cytotoxicity at 10 µM: -6.65%

CCOc1ccc(C(=O)N2Cc3cnc(CC(C)C)nc3C2)o1
cytotoxicity at 10 µM: 7.18%

CCC(C)CN1CCC(n2cc(C3CCCC3)nn2)CC1 (stereo unspecified)
cytotoxicity at 10 µM: -2.13%

CCc1noc(CN(CC)C(=O)CC2C(=O)NCCN2CC=C(C)C)n1 (stereo unspecified)
cytotoxicity at 10 µM: 2.24%

CSCc1noc(CNC2CCCC(C)(C)C2)n1 (stereo unspecified)
cytotoxicity at 10 µM: -0.268%

Cc1cccc2cc(CN3CCC(O)(CN4CCCC4)CC3)c(=O)[nH]c12
cytotoxicity at 10 µM: -14.9%

CC(c1ccco1)N(C)Cc1cc2cc3c(cc2[nH]c1=O)OCO3 (stereo unspecified)
cytotoxicity at 10 µM: 2.59%

Nc1nc2c(c(=O)[nH]1)CCN(C(=O)c1cccc3nccnc13)C2
cytotoxicity at 10 µM: -11.4%

CC(=O)N1C[C@@H](c2ccsc2)[C@@H]2CN(Cc3ccccc3)CC[C@@H]21
cytotoxicity at 10 µM: 6.76%

CC1CN(Cc2cccnc2)CCN1c1ccc2nncn2n1 (stereo unspecified)
cytotoxicity at 10 µM: -11.1%

Cc1nn(C)c(C)c1CCC(=O)N1CCCC(n2cccn2)C1 (stereo unspecified)
cytotoxicity at 10 µM: -6.69%

CCc1cnc(CN(C(C)=O)C2CCN(CCc3ccccc3)C2)o1 (stereo unspecified)
cytotoxicity at 10 µM: -8.17%

Cc1nnc2n1CCN(C(=O)CN(C)Cc1ccccc1)C2
cytotoxicity at 10 µM: -4.56%

CC(=O)N1CCN(C(=O)c2csc(-c3ccc(C)cc3C)n2)CC1
cytotoxicity at 10 µM: -18.8%

CC(C)c1noc(CN2CCN(C(=O)c3ccc(F)cc3)CC2)n1
cytotoxicity at 10 µM: -9.73%

c1ccc(-c2noc(CCCN3CCCC3Cn3cncn3)n2)cc1 (stereo unspecified)
cytotoxicity at 10 µM: -2.06%

Cn1ccnc1CN1CCN(CC(=O)NCc2cccs2)CC1
cytotoxicity at 10 µM: -8.25%

COc1c(CNCc2ccc(Cn3ccnc3)cc2)c(C)nn1C
cytotoxicity at 10 µM: -25.1%

CC(Cn1ccnc1)NC(=O)NCCc1cccnc1 (stereo unspecified)
cytotoxicity at 10 µM: -12.1%

Cc1cccc(NC2CCN(C(=O)Nc3ccncc3)CC2)n1
cytotoxicity at 10 µM: -17.1%

COc1ccc2cc(C(=O)N3CCCC3Cn3cc(C)cn3)[nH]c2c1 (stereo unspecified)
cytotoxicity at 10 µM: -0.743%

CN(Cc1cnn(C)c1)C(=O)C1CCCN1Cc1ccccn1 (stereo unspecified)
cytotoxicity at 10 µM: -25.8%

Cc1cnn(C2CCCN(C(=O)c3ccc(Cn4ccnc4)cc3)C2)c1 (stereo unspecified)
cytotoxicity at 10 µM: 2.54%

Cc1cc(C(=O)N2CCCC(n3cncn3)C2)nn1C (stereo unspecified)
cytotoxicity at 10 µM: -0.776%

COc1ccccc1CCNC(=O)N1CCC(n2cncn2)CC1
cytotoxicity at 10 µM: 0.428%

CC(C)c1nc2n(n1)CC(NCc1nc(C3CC3)no1)CC2 (stereo unspecified)
cytotoxicity at 10 µM: -7.59%

COc1cccc(C(=O)N2CCCC(CNS(C)(=O)=O)C2)c1 (stereo unspecified)
cytotoxicity at 10 µM: -17.9%

O=C1NCCN1C1CCN(Cc2nc(-c3ccoc3)no2)CC1
cytotoxicity at 10 µM: -9.06%

Cc1nnc2n1CCN(C(=O)c1cc(C)n(-c3ccccn3)c1C)C2
cytotoxicity at 10 µM: 0.765%

COc1cc(C(=O)N(Cc2cnn(C)c2)C(C)C)ccc1OCC(N)=O
cytotoxicity at 10 µM: -5.45%

O=C(CN1CCOC(Cn2cccn2)C1)NCCc1ccc(F)cc1 (stereo unspecified)
cytotoxicity at 10 µM: -15.6%

O=C(C1CCS(=O)(=O)C1)N1CCN(c2cnccn2)CC1 (stereo unspecified)
cytotoxicity at 10 µM: -6.66%

CN(C)c1cc(C(=O)N2CCN(S(C)(=O)=O)CC2)ccn1
cytotoxicity at 10 µM: -4.46%

CC(C)=CCN1CCOC(Cn2nc(C)cc2C)C1 (stereo unspecified)
cytotoxicity at 10 µM: -9.93%

Cc1cccc2c1OCCC2NCc1c(C)nn(C)c1N(C)C (stereo unspecified)
cytotoxicity at 10 µM: -5.72%

Cc1cc(C)n2cc(CN3CCCC3Cn3nc(C)nc3C)nc2n1 (stereo unspecified)
cytotoxicity at 10 µM: 4.91%

Cc1cnn(C2CCCN(C(=O)c3ccnc(N(C)C)c3)C2)c1 (stereo unspecified)
cytotoxicity at 10 µM: 5.15%

CCOC1CCN(C(=O)c2cnn(-c3ccccc3Cl)c2)CC1
cytotoxicity at 10 µM: -9.78%

COc1cc(C)nc(N2CCN(C(=O)c3ccccc3C)CC2)n1
cytotoxicity at 10 µM: -2.18%

CCc1nc(C2CCCN2CCn2cncn2)no1 (stereo unspecified)
cytotoxicity at 10 µM: -8.13%

CCOc1ccc(Br)cc1C1CCCN1 (stereo unspecified)
cytotoxicity at 10 µM: 5.01%

O=C(c1cccnc1)N1CCC2(CC1)CCN(c1ccsc1)C2=O
cytotoxicity at 10 µM: 6.84%

CC(C)CN1CCO[C@H]2CCN(c3cnccn3)CC[C@@H]21
cytotoxicity at 10 µM: 2.31%

O=C(c1cccnc1)N1CCC2(CC1)COCCN(c1ncccn1)C2
cytotoxicity at 10 µM: 2.66%

COCC1CC2(CCN(c3ccc(C)nn3)CC2)CN1C(C)C (stereo unspecified)
cytotoxicity at 10 µM: -112%

CCCN1CCC(c2nc3ccc(-c4ccncc4)cn3n2)CC1
cytotoxicity at 10 µM: -117%

Cn1ccnc1CN1CCC2(CC1)CCN(c1ccccc1)C2=O
cytotoxicity at 10 µM: -9.06%

c1csc(CN2CCO[C@H]3[C@H](OCCN4CCCC4)CC[C@@H]32)n1
cytotoxicity at 10 µM: -7.32%

Cc1cccc(CO[C@@H]2CC[C@H]3[C@H]2OCCN3Cc2ccsc2)n1
cytotoxicity at 10 µM: -16.3%

O=c1cc(Cn2cncn2)nc2n1CCCN(CCN1CCCC1)C2
cytotoxicity at 10 µM: 2.78%

NC1CCC(n2cc(C(=O)N[C@H]3CCCc4ccccc43)nn2)CC1 (stereo partly specified)
cytotoxicity at 10 µM: -5.71%

Reference: ChEMBL document CHEMBL4513216, “Probing the Open Global Health Chemical Diversity Library for Multistage-Active Starting Points for Next-Generation Antimalarials” (ACS Infect Dis, 2020)
